From paper PMC12138345 (RSC Advances, 2025) come the findings set out here.

One assay addresses T1, CtPilB (Chloracidobacterium thermophilum, UniProt G2LDI3).
T1 sequence (G2LDI3 140-614): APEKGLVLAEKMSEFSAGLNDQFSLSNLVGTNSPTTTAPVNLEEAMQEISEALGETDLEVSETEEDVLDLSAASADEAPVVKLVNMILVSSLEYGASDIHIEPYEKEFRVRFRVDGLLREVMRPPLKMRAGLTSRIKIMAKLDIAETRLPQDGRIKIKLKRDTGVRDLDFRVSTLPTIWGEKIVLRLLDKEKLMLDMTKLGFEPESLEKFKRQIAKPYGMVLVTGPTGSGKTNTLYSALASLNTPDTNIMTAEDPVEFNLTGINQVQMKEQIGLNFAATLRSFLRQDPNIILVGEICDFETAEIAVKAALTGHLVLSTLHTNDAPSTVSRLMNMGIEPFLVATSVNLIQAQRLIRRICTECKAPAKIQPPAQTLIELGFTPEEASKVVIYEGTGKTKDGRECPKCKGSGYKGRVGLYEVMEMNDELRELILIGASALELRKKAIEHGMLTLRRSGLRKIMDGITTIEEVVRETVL
The assay can be described thus: CtPilB ATPase malachite green assay. As to conditions: for inhibition at 3 µM: read-out: % Inhib. 3 μM; for inhibition at 30 µM: read-out: % Inhib. 30 μM. In kind it is biochemical. In a few lines:
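N-terminally truncated CtPilB hexamer (lacking residues 1–139, purified), 3.3 nM, with 1 mM ATP, 2% DMSO and test compound, 54 °C, 30 min. Quenched with 30% TCA; phosphate detected by malachite green/ammonium molybdate, absorbance at 620 nm, room temperature. Screen at 3 and 30 μM with benserazide as benchmark; IC50 from concentration–response fits.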

Another assay deals with apyrase. The assay can be described thus: Apyrase ATPase selectivity assay. It is filed as biochemical. The following applies: varying concentrations up to 64 μM; 1 mM ATP, 37 °C, 30 min; p-value > 0.05. In a few lines: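 Commercial apyrase (6.7 × 10−7 U μl−1) with 1 mM ATP in 20 mM MES, 50 mM NaCl, 5 mM CaCl2, 1 mM DTT, 2% DMSO, test compound up to 64 μM, 37 °C, 30 min. Stopped with 30% TCA; released phosphate measured by malachite green assay. Biological experiments run in duplicate; concentrations compared statistically.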

Where a name gives a salt, the structure may show the parent alone. Read-outs that look alike come from different tables or passages of the source.

With `N[C@H](CO)C(=O)N/N=C/c1cc(O)ccc1O` (mixture of isomers) [8f, (R,E)-2-Amino-N′-(2,5-dihydroxybenzylidene)-3-hydroxypropanehydrazide hydrochloride], on CtPilB, the inhibition at 3 µM was determined as 40 ± 26% and the inhibition at 30 µM amounted to 80 ± 16%.
Regarding `N[C@H](CO)C(=O)N/N=C/c1ccccc1O` [8a, (R,E)-2-Amino-3-hydroxy-N′-(2-hydroxybenzylidene)propanehydrazide hydrochloride], the inhibition at 30 µM at CtPilB was determined as 23 ± 21%.
As to `N[C@H](CO)C(=O)N/N=C/c1ccc(O)c(O)c1O` [8j, (R,E)-2-Amino-3-hydroxy-N′-(2,3,4-trihydroxybenzylidene)propanehydrazide hydrochloride], at CtPilB, the inhibition at 3 µM was found to be 35 ± 9% and the inhibition at 30 µM was 84 ± 2%.
`N[C@H](CO)C(=O)N/N=C/c1ccc(O)cc1O` [8e, (R,E)-2-Amino-N′-(2,4-dihydroxybenzylidene)-3-hydroxypropanehydrazide hydrochloride]: the inhibition at 30 µM on CtPilB worked out at 69 ± 10%.
The IC50 is the concentration that gives 50% inhibition. On to `NC(CO)C(=O)NNCc1ccc(O)c(O)c1O` (stereo not shown) [Benserazide, reference compound], for which, on CtPilB, it took 3680 nM to reach half-maximal inhibition (IC50), the inhibition at 3 µM came to 34 ± 10% and the inhibition at 30 µM is 80 ± 8%. In the assay with apyrase, the “Inhibition of apyrase ATPase activity” value was “no significant difference”.
Take `COc1cccc(O)c1/C=N/NC(=O)[C@H](N)CO` [8h, (R,E)-2-Amino-3-hydroxy-N′-(2-hydroxy-6-methoxybenzylidene)propanehydrazide hydrochloride]: the inhibition at 30 µM at CtPilB was 67 ± 4%.
As to `COc1ccc(/C=N/NC(=O)[C@H](N)CO)c(OC)c1OC.Cl` [8l, (R,E)-2-Amino-3-hydroxy-N′-(2,3,4-trimethoxybenzylidene)propanehydrazide hydrochloride], the “Activity against PilB (in words)” value on CtPilB (screen at 3 and 30 μM) is given as “essentially had no activity”.
As for `N[C@H](CO)C(=O)NNCc1cc(O)ccc1O` [7f, (R)-2-Amino-N′-(2,5-dihydroxybenzyl)-3-hydroxypropanehydrazide hydrochloride], at CtPilB, the inhibition at 30 µM worked out at 45 ± 6%.
In the case of `N[C@H](CO)C(=O)NNCc1c(O)cccc1O` [7g, (R)-2-Amino-N′-(2,6-dihydroxybenzyl)-3-hydroxypropanehydrazide hydrochloride], at CtPilB, the inhibition at 3 µM came out at 32 ± 12% and the inhibition at 30 µM came out at 74 ± 5%.
`N[C@H](CO)C(=O)NNCc1ccc(O)cc1O` [7e, (R)-2-Amino-N′-(2,4-dihydroxybenzyl)-3-hydroxypropanehydrazide hydrochloride]: on CtPilB, the inhibition at 30 µM amounted to 40 ± 2%.
Turning to `N[C@H](CO)C(=O)NNCc1cccc(O)c1O` [7d, (R)-2-Amino-N′-(2,3-dihydroxybenzyl)-3-hydroxypropanehydrazide hydrochloride], at CtPilB, the inhibition at 3 µM is 19 ± 12% and the inhibition at 30 µM was found to be 78.2 ± 4%.
For the compound `N[C@H](CO)C(=O)N/N=C/c1cccc(O)c1` [8b, (R,E)-2-Amino-3-hydroxy-N′-(3-hydroxybenzylidene)propanehydrazide hydrochloride], the inhibition at 30 µM at CtPilB amounted to 18 ± 9%.
Consider `Cl.N[C@H](CO)C(=O)N/N=C/c1c(O)ccc(O)c1O` [8k, (R,E)-2-Amino-3-hydroxy-N′-(2,3,6-trihydroxybenzylidene)propanehydrazide hydrochloride], for which, at CtPilB, the IC50 came out at 1060 nM, the inhibition at 3 µM worked out at 71 ± 4% and the inhibition at 30 µM came to 91 ± 8%. Further, the “Inhibition of apyrase ATPase activity” value in the assay on apyrase was “no significant difference”.
With `Cl.N[C@H](CS)C(=O)N/N=C/c1c(O)cccc1O` [11c, (S,E)-2-Amino-N′-(2,6-dihydroxybenzylidene)-3-mercaptopropanehydrazide hydrochloride], at CtPilB, the IC50 was determined as 580 nM, the inhibition at 3 µM is 90 ± 1% and the inhibition at 30 µM is 97 ± 11%. The “Potency relative to benserazide” value at CtPilB (ratio of IC50 values) came to 6 fold. Besides, the “Inhibition of apyrase ATPase activity” value with apyrase is “no significant difference”.
For `C[C@@H](N)C(=O)N/N=C/c1c(O)cccc1O` [11b, (R,E)-2-amino-N′-(2,6-dihydroxybenzylidene)propanehydrazide hydrochloride], on CtPilB, the inhibition at 3 µM turned out to be 26 ± 11% and the inhibition at 30 µM worked out at 87 ± 4%.
Take `N[C@H](CO)C(=O)N/N=C/c1ccc(O)cc1` [8c, (R,E)-2-Amino-3-hydroxy-N′-(4-hydroxybenzylidene)propanehydrazide hydrochloride]: the inhibition at 30 µM on CtPilB worked out at 2 ± 3%.
Turning to `N[C@H](CO)C(=O)N/N=C/c1c(O)cccc1O` [8g, (R,E)-2-Amino-N′-(2,6-dihydroxybenzylidene)-3-hydroxypropanehydrazide hydrochloride], inhibition on CtPilB (dose–response 0.01–50 μM, benserazide as control) was half-maximal at 1320 nM (IC50). In addition, at CtPilB, the inhibition at 3 µM was 65 ± 5% and the inhibition at 30 µM was determined as 86 ± 3%.
Take `NNC(=O)[C@@H](N)CO` [compound 4, (S)-2-Amino-3-hydroxypropanehydrazide dihydrochloride]: at CtPilB, the inhibition at 30 µM is 27 ± 19%.
Consider `NCC(=O)N/N=C/c1c(O)cccc1O` [11a, (E)-2-Amino-N′-(2,6-dihydroxybenzylidene)acetohydrazide hydrochloride], for which, on CtPilB, the inhibition at 3 µM came out at 55 ± 8% and the inhibition at 30 µM was 92 ± 5%.
As for `N[C@H](CO)C(=O)N/N=C/c1ccc(O)c(O)c1` [8i, (R,E)-2-Amino-N′-(3,4-dihydroxybenzylidene)-3-hydroxypropanehydrazide hydrochloride], the inhibition at 30 µM at CtPilB was determined as 14 ± 4%.
As for `N[C@H](CO)C(=O)NNCc1ccccc1O` [7a, (R)-2-Amino-3-hydroxy-N′-(2-hydroxybenzyl)propanehydrazide hydrochloride], the inhibition at 30 µM at CtPilB stood at 32 ± 4%.
Same read-out and setting: with `N[C@H](CO)C(=O)N/N=C/c1cccc(O)c1O` [8d, (R,E)-2-Amino-N′-(2,3-dihydroxybenzylidene)-3-hydroxypropanehydrazide hydrochloride] the figure was 84 ± 4%.
